Laboratory results taken from ChEMBL document CHEMBL4359890, “Design, synthesis of oleanolic acid-saccharide conjugates using click chemistry methodology and study of their anti-influenza activity” (Eur J Med Chem, 2019).
The source made the active and inactive calls. The rule behind the calls is not given here.

Experiments:
Influenza A virus [1] = assay: Antiviral activity against Influenza A virus A/WSN/33 infected in MDCK cells assessed as reduction in virus-induced cytopathic effect at 100 uM after 40 hrs by Celltiter-Glo assay; format: functional, organism-based
How it was run: (§1)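 This was a single-concentration screen at 100 μM in MDCK cells infected with A/WSN/33 at MOI 0.1. CPE protection was read by CellTiter-Glo after 40 h of incubation. The inhibition rate was expressed relative to 1% DMSO (final) negative control, with oseltamivir phosphate as the positive control. Experiments were run in triplicate.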

MDCK = assay: Cytotoxicity against dog MDCK cells assessed as reduction in cell viability at 100 uM measured after 40 hrs by Celltiter-Glo assay; format: cell-based, Canis lupus familiaris
How it was run: (§2)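 Uninfected MDCK cells were grown overnight in 96-well plates with 1% FBS. They were then exposed to increasing compound concentrations, or to a single 100 μM screen, for 40 h, and viability was read by CellTiter-Glo. CC50 is the concentration causing 50% death of uninfected cells.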

Influenza A virus [2] = assay: Antiviral activity against Influenza A virus A/WSN/33 infected in MDCK cells assessed as reduction in virus-induced cytopathic effect at 100 uM after 40 hrs by Celltiter-Glo assay relative to control; format: functional; settings: A/WSN/33, MDCK; how it was run: as §1
[3] = Cytotoxicity against dog MDCK cells assessed as cell viability at 100 uM measured after 40 hrs by Celltiter-Glo assay relative to control; format: cell-based, Canis lupus familiaris; settings: read-out: Activity; how it was run: as §2
[4] = Cytotoxicity against dog MDCK cells assessed as reduction in cell viability measured after 40 hrs by Celltiter-Glo assay; format: cell-based, Canis lupus familiaris; how it was run: as §2
[5] = molecular target: Hemagglutinin (Influenza A virus) (UniProt B4URE7); assay: Inhibition of influenza A virus A/WSN/33 HA-mediated chicken erythrocytes hemagglutination pretreated with compound followed by erythrocytes addition measured after 30 mins
Hemagglutinin (Influenza A virus), sequence (B4URE7 as listed by the source): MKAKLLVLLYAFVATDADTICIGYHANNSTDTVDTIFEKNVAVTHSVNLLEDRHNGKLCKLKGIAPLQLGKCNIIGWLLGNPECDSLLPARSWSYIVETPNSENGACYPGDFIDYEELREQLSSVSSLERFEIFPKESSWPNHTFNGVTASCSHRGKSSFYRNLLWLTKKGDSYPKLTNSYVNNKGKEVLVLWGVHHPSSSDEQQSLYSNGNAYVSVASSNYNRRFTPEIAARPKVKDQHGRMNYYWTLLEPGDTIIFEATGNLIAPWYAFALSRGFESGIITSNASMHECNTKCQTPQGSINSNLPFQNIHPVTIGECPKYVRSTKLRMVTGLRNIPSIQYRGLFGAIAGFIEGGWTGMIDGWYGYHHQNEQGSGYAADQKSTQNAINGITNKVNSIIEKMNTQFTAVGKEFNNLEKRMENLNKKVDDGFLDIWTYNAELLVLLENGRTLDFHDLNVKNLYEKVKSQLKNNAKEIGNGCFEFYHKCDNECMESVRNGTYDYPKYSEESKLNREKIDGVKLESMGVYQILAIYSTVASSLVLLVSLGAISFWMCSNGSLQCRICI
How it was run: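 Compound was serially diluted 2-fold in saline and mixed with an equal volume of A/WSN/33 (H1N1) virus in V-bottom plates. Freshly prepared chicken red blood cells (1% v/v in saline) were then added. After 30 min at room temperature, erythrocyte aggregation was scored visually. Anti-HA antibody served as the positive control.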

Influenza A virus [6] = assay: Antiviral activity against Influenza A virus A/WSN/33 assessed as inhibition of virus-induced cytopathic effect after 40 hrs by Celltiter-Glo assay; format: functional, organism-based; settings: A/WSN/33, 40 h
How it was run: (§3)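 MDCK cells were seeded in 96-well plates, left overnight, then infected with influenza virus at MOI 0.1 and treated with the compound. After 40 h, viability was read by CellTiter-Glo luminescence. 1% DMSO (final) served as the negative control and oseltamivir phosphate as the positive control. IC50 is the concentration that inhibits virus-induced CPE by 50%, taken from dose-response curves in replicate independent experiments.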

[7] = Selectivity index, ratio of CC50 for MDCK cells to IC50 for influenza A virus A/WSN/33; format: toxicity; settings: dog, read-out: Ratio CC50/IC50
How it was run: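 SI was calculated as CC50 (uninfected MDCK, 40 h CellTiter-Glo) divided by IC50 (50% inhibition of A/WSN/33 replication in MDCK, MOI 0.1, 40 h CellTiter-Glo).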

Influenza A virus [8] = assay: Antiviral activity against Influenza A virus A/Victoria/361/2011(H3N2) infected in MDCK cells assessed as inhibition of virus-induced cytopathic effect after 40 hrs by Celltiter-Glo assay; format: functional, organism-based; how it was run: as §3
Influenza B virus [9] = assay: Antiviral activity against Influenza B virus B/Yamagata/16/88(BY) infected in MDCK cells assessed as inhibition of virus-induced cytopathic effect after 40 hrs by Celltiter-Glo assay; format: functional, organism-based; how it was run: as §3
Influenza B virus [10] = assay: Antiviral activity against Influenza B virus B/Sichuan/531/2018(BV) infected in MDCK cells assessed as inhibition of virus-induced cytopathic effect after 40 hrs by Celltiter-Glo assay; format: functional, organism-based; how it was run: as §3
Influenza B virus [11] = assay: Antiviral activity against Influenza B virus B/Massachusetts/2/2012(BV) infected in MDCK cells assessed as inhibition of virus-induced cytopathic effect after 40 hrs by Celltiter-Glo assay; format: functional, organism-based; how it was run: as §3
Influenza B virus [12] = assay: Potency index, ratio of OSV-p IC50 to compound IC50 for antiviral activity against Influenza B virus B/Yamagata/16/88(BY); format: functional

With CC(=O)OC[C@H]1O[C@@H](n2cc(CNC(=O)[C@]34CCC(C)(C)C[C@H]3C3=CC[C@@H]5[C@@]6(C)CC[C@H](O)C(C)(C)[C@@H]6CC[C@@]5(C)[C@]3(C)CC4)nn2)[C@H](OC(C)=O)[C@@H](OC(C)=O)[C@@H]1O[C@H]1O[C@H](COC(C)=O)[C@@H](O[C@H]2O[C@H](COC(C)=O)[C@@H](OC(C)=O)[C@H](OC(C)=O)[C@H]2OC(C)=O)[C@H](OC(C)=O)[C@H]1OC(C)=O as the molecule, how does the Activity (Influenza A virus [1]) read?
Its Activity is “inactive”.

And the Activity (MDCK)?
The Activity was “Non-Toxic”.

Which results are given for CC1(C)CC[C@]2(C(=O)NCc3cn([C@@H]4O[C@H](CO)[C@@H](O)[C@H](O)[C@H]4O)nn3)CC[C@]3(C)C(=CC[C@@H]4[C@@]5(C)CC[C@H](O)C(C)(C)[C@@H]5CC[C@]43C)[C@@H]2C1?
inhibition at 100 µM (Influenza A virus [2]): > 75%; viability at 40 h, 100 µM [3]: > 75%; CC50 at 40 h [4]: > 100 µM; inhibition [5]: Active; IC50 (Influenza A virus [6]): 5.47 µM; selectivity ratio [7]: > 18.3; IC50 (Influenza A virus [8]): 10.4 µM; IC50 (Influenza B virus [9]): 5.54 µM; IC50 (Influenza B virus [10]): 26.1 µM; IC50 (Influenza B virus [11]): 11.5 µM; Ratio IC50 (Influenza B virus [12]): 4; Activity (MDCK): Non-Toxic

Which Activity (MDCK) does the source give for CC1(C)CC[C@]2(C(=O)NCc3cn([C@@H]4O[C@H](CO)[C@@H](O[C@@H]5O[C@H](CO)[C@@H](O)[C@H](O)[C@H]5O)[C@H](O)[C@H]4O)nn3)CC[C@]3(C)C(=CC[C@@H]4[C@@]5(C)CC[C@H](O)C(C)(C)[C@@H]5CC[C@]43C)[C@@H]2C1 here?
The Activity was “Non-Toxic”.

Which Activity (MDCK) does the source give for CC1(C)CC[C@]2(C(=O)NCc3cn([C@@H]4O[C@H](CO)[C@H](O)[C@H](O)[C@H]4O)nn3)CC[C@]3(C)C(=CC[C@@H]4[C@@]5(C)CC[C@H](O)C(C)(C)[C@@H]5CC[C@]43C)[C@@H]2C1 here?
Its Activity is “Non-Toxic”.

Which Activity (MDCK) does the source give for CC(=O)OC[C@H]1O[C@@H](n2cc(CNC(=O)[C@]34CCC(C)(C)C[C@H]3C3=CC[C@@H]5[C@@]6(C)CC[C@H](O)C(C)(C)[C@@H]6CC[C@@]5(C)[C@]3(C)CC4)nn2)[C@H](OC(C)=O)[C@@H](OC(C)=O)[C@@H]1O[C@H]1O[C@H](COC(C)=O)[C@@H](OC(C)=O)[C@H](OC(C)=O)[C@H]1OC(C)=O here?
The Activity was “Non-Toxic”.

Which Activity (Influenza A virus [1]) does the source give for CC1(C)CC[C@]2(C(=O)NCc3cn([C@@H]4O[C@H](CO)[C@@H](O[C@H]5O[C@H](CO)[C@@H](O[C@H]6O[C@H](CO)[C@@H](O)[C@H](O)[C@H]6O)[C@H](O)[C@H]5O)[C@H](O)[C@H]4O)nn3)CC[C@]3(C)C(=CC[C@@H]4[C@@]5(C)CC[C@H](O)C(C)(C)[C@@H]5CC[C@]43C)[C@@H]2C1 here?
Its Activity is “inactive”.

And the Activity (MDCK)?
Its Activity is “Non-Toxic”.

For CC1(C)CC[C@]2(C(=O)NCc3cn([C@H]4O[C@H](CO)[C@@H](O)[C@H](O)[C@@H]4O)nn3)CC[C@]3(C)C(=CC[C@@H]4[C@@]5(C)CC[C@H](O)C(C)(C)[C@@H]5CC[C@]43C)[C@@H]2C1, which Activity (MDCK) is on record?
The Activity was “Non-Toxic”.

Which results are given for CC1(C)CC[C@]2(C(=O)NCc3cn([C@@H]4OC[C@@H](O)[C@H](O)[C@H]4O)nn3)CC[C@]3(C)C(=CC[C@@H]4[C@@]5(C)CC[C@H](O)C(C)(C)[C@@H]5CC[C@]43C)[C@@H]2C1?
inhibition at 100 µM (Influenza A virus [2]): 75%; Activity (MDCK): Toxic

For CC1(C)CC[C@]2(C(=O)NCc3cn([C@@H]4O[C@H](CO)[C@@H](O[C@@H]5O[C@H](CO)[C@H](O)[C@H](O)[C@H]5O)[C@H](O)[C@H]4O)nn3)CC[C@]3(C)C(=CC[C@@H]4[C@@]5(C)CC[C@H](O)C(C)(C)[C@@H]5CC[C@]43C)[C@@H]2C1, which Activity (MDCK) is on record?
Its Activity is “Non-Toxic”.

Which Activity (MDCK) does the source give for CC(=O)O[C@@H]1[C@@H](OC(C)=O)[C@H](n2cc(CNC(=O)[C@]34CCC(C)(C)C[C@H]3C3=CC[C@@H]5[C@@]6(C)CC[C@H](O)C(C)(C)[C@@H]6CC[C@@]5(C)[C@]3(C)CC4)nn2)OC[C@@H]1OC(C)=O here?
Its Activity is “Non-Toxic”.

Which Activity (MDCK) does the source give for CC(=O)O[C@@H]1[C@@H](OC(C)=O)[C@H](C)O[C@@H](n2cc(CNC(=O)[C@]34CCC(C)(C)C[C@H]3C3=CC[C@@H]5[C@@]6(C)CC[C@H](O)C(C)(C)[C@@H]6CC[C@@]5(C)[C@]3(C)CC4)nn2)[C@@H]1OC(C)=O here?
The Activity was “Non-Toxic”.
